# Key:
# Assay type in all cases: functional
# [1] = system: Radical scavenging activity; assay: Antioxidant activity assessed as DPPH free radical scavenging activity at 1000 ug by spectrophotometer
# Method in brief: (§1)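 DPPH radical scavenging measured spectrophotometrically by Blois's method at 50, 500 and 1000 µg. Absorbance read at 517 nm. Percent scavenging is the absorbance decrease at 517 nm relative to the absorbance of DPPH solution without test compound. L-ascorbic acid as standard.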
# [2] = system: Radical scavenging activity; assay: Antioxidant activity assessed as DPPH free radical scavenging activity at 500 ug by spectrophotometer; method in brief: as §1
# [3] = system: Radical scavenging activity; assay: Antioxidant activity assessed as DPPH free radical scavenging activity at 50 ug by spectrophotometer; method in brief: as §1
# [4] = system: Staphylococcus aureus; assay: Antimicrobial activity against Staphylococcus aureus at 100 ug/ml by agar diffusion assay
# Method in brief: (§2)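 Agar diffusion assay in duplicate against the human bacterial pathogens; tetracycline as reference control.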
# [5] = system: Klebsiella pneumoniae; assay: Antimicrobial activity against Klebsiella pneumoniae at 100 ug/ml by agar diffusion assay; method in brief: as §2
# [6] = system: Klebsiella pneumoniae; assay: Antimicrobial activity against Klebsiella pneumoniae at 50 ug/ml by agar diffusion assay; method in brief: as §2
# [7] = system: Bacillus subtilis; assay: Antimicrobial activity against Bacillus subtilis at 50 ug/ml by agar diffusion assay; method in brief: as §2
# [8] = system: Bacillus subtilis; assay: Antimicrobial activity against Bacillus subtilis at 75 ug/ml by agar diffusion assay; method in brief: as §2
# [9] = system: Pseudomonas aeruginosa; assay: Antimicrobial activity against Pseudomonas aeruginosa at 75 ug/ml by agar diffusion assay; method in brief: as §2
# [10] = system: Bacillus subtilis; assay: Antimicrobial activity against Bacillus subtilis at 25 ug/ml by agar diffusion assay; method in brief: as §2
# [11] = system: Klebsiella pneumoniae; assay: Antimicrobial activity against Klebsiella pneumoniae at 75 ug/ml by agar diffusion assay; method in brief: as §2
# [12] = system: Pseudomonas aeruginosa; assay: Antimicrobial activity against Pseudomonas aeruginosa at 100 ug/ml by agar diffusion assay; method in brief: as §2
# [13] = system: Pseudomonas aeruginosa; assay: Antimicrobial activity against Pseudomonas aeruginosa at 50 ug/ml by agar diffusion assay; method in brief: as §2
# [14] = system: Bacillus subtilis; assay: Antimicrobial activity against Bacillus subtilis at 100 ug/ml by agar diffusion assay; method in brief: as §2
# [15] = system: Staphylococcus aureus; assay: Antimicrobial activity against Staphylococcus aureus at 50 ug/ml by agar diffusion assay; method in brief: as §2
# [16] = system: Pseudomonas aeruginosa; assay: Antimicrobial activity against Pseudomonas aeruginosa at 25 ug/ml by agar diffusion assay; method in brief: as §2
# [17] = system: Macrophomina phaseolina; assay: Antifungal activity against Macrophomina phaseolina
# Method in brief: (§3)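 Agar diffusion assay in duplicate against the plant fungal pathogens; read-out as minimum inhibitory concentration (MIC); carbendazim as reference control.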
# [18] = system: Klebsiella pneumoniae; assay: Antimicrobial activity against Klebsiella pneumoniae at 25 ug/ml by agar diffusion assay; method in brief: as §2
# [19] = system: Staphylococcus aureus; assay: Antimicrobial activity against Staphylococcus aureus at 75 ug/ml by agar diffusion assay; method in brief: as §2
# [20] = system: Staphylococcus aureus; assay: Antimicrobial activity against Staphylococcus aureus at 25 ug/ml by agar diffusion assay; method in brief: as §2
# [21] = system: Fusarium oxysporum; assay: Antifungal activity against Fusarium oxysporum; method in brief: as §3
SMILES,MIC [17],MIC [21],Activity [1],Activity [2],Activity [3],inhibition zone (IZ) [4],inhibition zone (IZ) [5],inhibition zone (IZ) [6],inhibition zone (IZ) [7],inhibition zone (IZ) [8],inhibition zone (IZ) [9],inhibition zone (IZ) [10],inhibition zone (IZ) [11],inhibition zone (IZ) [12],inhibition zone (IZ) [13],inhibition zone (IZ) [14],inhibition zone (IZ) [15],inhibition zone (IZ) [16],inhibition zone (IZ) [18],inhibition zone (IZ) [19],other results
O=C1O[C@H]([C@@H](O)CO)C(O)=C1O,–,–,99%,97%,95%,–,–,–,–,–,–,–,–,–,–,–,–,–,–,–,–
COC(=O)[C@]12Cc3c([nH]c4ccccc34)[C@@H](c3ccc(OC)cc3)N1[C@@H]1c3c(ccc4ccccc34)OC[C@@H]1C2,95 µg/mL,100 µg/mL,81%,48%,18%,20 mm,20 mm,11 mm,12 mm,17 mm,16 mm,9 mm,18 mm,19 mm,12 mm,20 mm,11 mm,10 mm,9 mm,18 mm,inhibition zone (IZ) [20]: 9 mm
COC(=O)[C@]12Cc3c([nH]c4ccccc34)[C@@H](c3ccc(C)cc3)N1[C@@H]1c3ccccc3OC[C@@H]1C2,80 µg/mL,110 µg/mL,73%,49%,24%,18 mm,19 mm,13 mm,12 mm,15 mm,16 mm,9 mm,18 mm,19 mm,12 mm,20 mm,13 mm,8 mm,8 mm,17 mm,inhibition zone (IZ) [20]: 9 mm
COC(=O)[C@@]1(Cc2c[nH]c3ccccc23)C[C@H]2COc3ccccc3[C@H]2N1,60 µg/mL,75 µg/mL,64%,51%,29%,23 mm,23 mm,15 mm,15 mm,20 mm,21 mm,11 mm,21 mm,23 mm,15 mm,26 mm,15 mm,10 mm,11 mm,20 mm,inhibition zone (IZ) [20]: 10 mm
COC(=O)[C@]12Cc3c([nH]c4ccccc34)[C@@H](c3ccccc3)N1[C@@H]1c3c(ccc4ccccc34)OC[C@@H]1C2,85 µg/mL,30 µg/mL,69%,33%,17%,26 mm,24 mm,12 mm,12 mm,20 mm,18 mm,9 mm,17 mm,25 mm,13 mm,24 mm,13 mm,9 mm,10 mm,18 mm,inhibition zone (IZ) [20]: 9 mm
CN(C)[C@@H]1C(O)=C(C(N)=O)C(=O)[C@@]2(O)C(O)=C3C(=O)c4c(O)cccc4[C@@](C)(O)[C@H]3C[C@@H]12 [TETRACYCLINE],–,–,–,–,–,> 40 mm,> 40 mm,22 mm,24 mm,29 mm,28 mm,15 mm,28 mm,> 40 mm,26 mm,> 40 mm,24 mm,20 mm,18 mm,29 mm,inhibition zone (IZ) [20]: 22 mm
COC(=O)Nc1nc2ccccc2[nH]1 [CARBENDAZIM],15 µg/mL,20 µg/mL,–,–,–,–,–,–,–,–,–,–,–,–,–,–,–,–,–,–,–

# Now from value to compound, other results behind:
MIC [17],MIC [21],SMILES,Activity [1],Activity [2],Activity [3],inhibition zone (IZ) [4],inhibition zone (IZ) [5],inhibition zone (IZ) [6],inhibition zone (IZ) [7],inhibition zone (IZ) [8],inhibition zone (IZ) [9],inhibition zone (IZ) [10],inhibition zone (IZ) [11],inhibition zone (IZ) [12],inhibition zone (IZ) [13],inhibition zone (IZ) [14],inhibition zone (IZ) [15],inhibition zone (IZ) [16],inhibition zone (IZ) [18],inhibition zone (IZ) [19],other results
30 µg/mL,85 µg/mL,COC(=O)[C@]12Cc3c([nH]c4ccccc34)[C@@H](c3ccc(C)cc3)N1[C@@H]1c3c(ccc4ccccc34)OC[C@@H]1C2,87%,53%,26%,19 mm,21 mm,12 mm,14 mm,16 mm,17 mm,9 mm,17 mm,20 mm,14 mm,20 mm,12 mm,8 mm,9 mm,17 mm,inhibition zone (IZ) [20]: 9 mm
40 µg/mL,30 µg/mL,COC(=O)[C@]12Cc3c([nH]c4ccccc34)[C@@H](c3ccccc3)N1[C@@H]1c3ccccc3OC[C@@H]1C2,70%,53%,28%,25 mm,26 mm,11 mm,11 mm,20 mm,20 mm,9 mm,19 mm,24 mm,12 mm,25 mm,11 mm,9 mm,9 mm,18 mm,inhibition zone (IZ) [20]: 9 mm
25 µg/mL,90 µg/mL,COC(=O)[C@]12Cc3c([nH]c4ccccc34)[C@@H](c3cccc([N+](=O)[O-])c3)N1[C@@H]1c3ccccc3OC[C@@H]1C2,70%,42%,18%,36 mm,36 mm,20 mm,21 mm,28 mm,26 mm,14 mm,25 mm,40 mm,24 mm,40 mm,22 mm,17 mm,15 mm,24 mm,inhibition zone (IZ) [20]: 20 mm
50 µg/mL,35 µg/mL,COC(=O)[C@]12Cc3c([nH]c4ccccc34)[C@@H](c3ccc(OC)cc3)N1[C@@H]1c3ccccc3OC[C@@H]1C2,68%,50%,28%,18 mm,20 mm,11 mm,11 mm,18 mm,15 mm,8 mm,19 mm,20 mm,11 mm,19 mm,12 mm,7 mm,8 mm,16 mm,–

# — ChEMBL document CHEMBL1944603, “An efficient synthesis of highly functionalized novel chromeno[4,3-b]pyrroles and indolizino[6,7-b]indoles as potent antimicrobial and antioxidant agents” (2012)
